HNF4A DNA FP – change in binding of human HNF4 alpha to DNA; P41235; HNF4a-FITC DNA binding, fluorescence polarization, 1 h; activity change, % at 10 µM; 360,000 compounds, 0.3% hits; AID 1224865; in the data active = activity change above about 30%, passing the limit was not always enough
Rev-erbA mod – Rev-erb alpha (human) modulation; P20393; Rev-erbα–FITC-DNA binding, fluorescence polarization, 90 min; activity, % at 10 µM; 370,000 compounds, 0.79% hits; AID 1259318;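 active = activity above about 14%, limit read from the data; passing the limit was not always enough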;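 note: 0% = DMSO wells with 35 nM protein and 100% = DMSO wells with 750 nM protein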
CSN inh – CSN deneddylation inhibition; Q92905; Purified CSN, SCF-Nedd8-OG deneddylation, fluorescence polarization; inhibition, % at 12.5 µM; 360,000 compounds, 0.38% hits; AID 651999;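 active = pattern-corrected inhibition above about 35%, with an unprinted fluorescence ratio check between 0.5 and 1.5, limit read from the data, passing the limit was not always enough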;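 note: 0% = enzyme with substrate and 100% = substrate without enzyme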
Target sequence (Q92905 whole entry, looked up, one chain of several): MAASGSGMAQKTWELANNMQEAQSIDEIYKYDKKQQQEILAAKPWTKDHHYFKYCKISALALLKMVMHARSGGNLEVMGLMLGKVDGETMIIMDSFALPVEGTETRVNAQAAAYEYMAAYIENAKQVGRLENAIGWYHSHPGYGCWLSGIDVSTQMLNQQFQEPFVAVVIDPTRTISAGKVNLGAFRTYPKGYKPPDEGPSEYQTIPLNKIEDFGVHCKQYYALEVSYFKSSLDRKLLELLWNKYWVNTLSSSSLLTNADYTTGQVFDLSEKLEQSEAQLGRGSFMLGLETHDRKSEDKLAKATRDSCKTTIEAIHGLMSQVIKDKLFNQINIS
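Detection – fluorescence polarization · System – HEK293T-derived human Csn5 enzyme · Controls – substrate-only high control, full reaction low control · Timing – 90 min, room temperature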
TPT1 inh – C. albicans TPT1 enzyme inhibition | 300,000 compounds, 0.81% hits | AID 1962 | inhibition, % at 5 µM | recombinant caTPT1, FP RNA substrate dephosphorylation;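 active = inhibition above the mean of all tested compounds plus 3 SD, set per screening campaign, cut at about 24% in these data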;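 note: plate controls were DMSO alone for no effect and ferristatin control at 100 nM for full effect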
caTPT1 confirm – TPT1 (C. albicans) inhibition, confirmation; shares compounds with TPT1 inh; recombinant caTPT1, fluorescence polarization, RNase T1 coupled; inhibition, % at 5 µM; 2,400 compounds, 74% hits; AID 2149;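 active = inhibition above the primary screen limit, the mean inhibition of all tested compounds plus 3 SD, cut at about 25% in these data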
RNase T1 counter – RNase T1 inhibition in TPT1 counter-screen; shares compounds with TPT1 inh; RNase T1 cleavage, fluorescence polarization, 1536-well; inhibition, % at 5 µM; 2,400 compounds, 83% hits;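 active = inhibition above the solvent-only control well mean plus 3 SD, limit set per screening run, cut at about 23% in these data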;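 note: plate controls were DMSO wells with enzyme for no effect and wells without RNase T1 for full effect; inhibitors block cleavage so intact labeled substrate keeps polarization high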
Target sequence (P00651 whole entry, looked up): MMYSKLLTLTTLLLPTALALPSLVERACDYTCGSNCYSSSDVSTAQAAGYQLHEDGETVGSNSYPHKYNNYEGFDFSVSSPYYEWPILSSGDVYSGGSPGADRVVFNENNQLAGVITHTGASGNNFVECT
CSN5 deneddyl – validation of inhibitors of human CSN-mediated cullin deneddylation. shares compounds with CSN inh. inhibition, % at 16.6 µM. 540 compounds, 62% hits. Csn5 deneddylation of SCF-Nedd8OG, fluorescence polarization, 90 min. AID 720654; in the data active = inhibition above about 50%;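 note: 0% = DMSO with enzyme and 100% = no enzyme wells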
MMP-2 counter – blocks human MMP-2 in a CSN deneddylation counter-screen; shares compounds with CSN inh; recombinant MMP-2, FRET substrate fluorescence, 60 min; inhibition, % at 16.6 µM; 540 compounds, 33% hits; AID 720655;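 active = corrected plate-normalized z-score of 5 or more, or -5 or less, or inhibition of 15% or more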;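 note: plate controls were DMSO wells with enzyme for no effect and buffer wells lacking MMP-2 for full effect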
Thrombin cntr – thrombin (bovine) inhibition, counter-screen for CSN hits. shares compounds with CSN inh. bovine thrombin cleavage of Ub4-pepOG, fluorescence polarization. inhibition, % at 16.6 µM. 540 compounds, 49% hits. AID 720656;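 active = inhibition at or above a set limit, with a fluorescence interference ratio between 0.5 and a set maximum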
Active calls of the source: *. This is a sample that favours compounds with a hit; in the whole collection about 1.7% have one here.

What do the screens show for `Nc1nc2c(Br)ccc(Br)c2cc1C(=O)NCc1cccc2ccccc12`?
HNF4A DNA FP: 3; Rev-erbA mod: 10; CSN inh: -2

How did COC(=O)C1=C(C)N(Cc2ccc(F)cc2)C(=S)NC1c1cccc(OC)c1 (centres undefined) do in these assays?
Rev-erbA mod: 1

Results for O=C(CSc1nnc(-c2ccco2)o1)c1ccccc1 ?
HNF4A DNA FP: 2; Rev-erbA mod: 0; CSN inh: 9; TPT1 inh: 1

What do the screens show for `CCN(CC)CCOC(=O)c1ccc(N/C=C(/C#N)c2nc(-c3ccc4c(c3)OCO4)cs2)cc1`?
HNF4A DNA FP: 292*; Rev-erbA mod: -11; CSN inh: 137*; TPT1 inh: 6; CSN5 deneddyl: -48; MMP-2 counter: -5; Thrombin cntr: 11

How did NC(=O)C1CSSCCC(=O)NC(CCCCN=C(N)N)C(=O)NCC(=O)NC(CC(=O)O)C(=O)NC(Cc2c[nH]c3ccccc23)C(=O)N2CCCC2C(=O)N1 (centres undefined) do in these assays?
Rev-erbA mod: -1

What do the screens show for `O=C(Cc1ccc(NC(=O)C2CCCN(C(=O)c3ccccc3)C2)cc1)Nc1cccc(C(=O)N2CCCC2)c1` (centres undefined)?
Rev-erbA mod: 0

How did C=CCCC1CN(Cc2ccc(OC)cc2)S(=O)(=O)c2c(cccc2N2CCCC2)O1 (centres undefined) do in these assays?
Rev-erbA mod: 0

Results for Cc1ccc(-n2cccc2/C=C2/C(=N)N3C(=NC2=O)SN=C3S(C)(=O)=O)cc1Cl ?
HNF4A DNA FP: 25; Rev-erbA mod: -8; CSN inh: 59*; TPT1 inh: 32*; caTPT1 confirm: 35*; RNase T1 counter: 48*; CSN5 deneddyl: 0; MMP-2 counter: 9; Thrombin cntr: 39*

Results for O=C(NCc1cccc(C(F)(F)F)c1)O[C@H]1CC[C@@]23CCCN2C(=O)CCC[C@H]3C1 ?
Rev-erbA mod: 5

What do the screens show for `Cc1cc(/C=c2\sc3nc4ccccc4n3c2=O)c(C)n1-c1ccc(C(=O)O)cc1`?
HNF4A DNA FP: -3; Rev-erbA mod: -4; CSN inh: 35*; CSN5 deneddyl: 38; MMP-2 counter: 8; Thrombin cntr: 27*

How did CC1CCN(C(=O)c2ncn3c2C(=O)NC[C@@H]3C)CC1 do in these assays?
Rev-erbA mod: 5

What do the screens show for `O=C(/C=C/c1ccco1)Nc1scc(-c2ccccc2)c1C(=O)O`?
HNF4A DNA FP: -36; Rev-erbA mod: -7; CSN inh: 38*; TPT1 inh: 0; CSN5 deneddyl: 25; MMP-2 counter: 9; Thrombin cntr: 6

What do the screens show for `O=[N+]([O-])c1ccc(C2=NN(c3ccccc3)C(c3ccco3)C2)cc1` (centres undefined)?
HNF4A DNA FP: 78; Rev-erbA mod: 1; CSN inh: 63*; CSN5 deneddyl: 176*; MMP-2 counter: -12; Thrombin cntr: 19

Results for CCOC(=O)C1=CCN(S(=O)(=O)c2cccc(Cl)c2)C1c1cccc(Br)c1 (centres undefined) ?
Rev-erbA mod: 4

Results for Nc1c(/C=C2/C=CC(=O)C(O)=C2)c(=O)nc2sc(CC(=O)N3CCCC3)nn12 ?
HNF4A DNA FP: -2; Rev-erbA mod: -15; CSN inh: 39*; TPT1 inh: 5; CSN5 deneddyl: 25; MMP-2 counter: 36*; Thrombin cntr: 37*

What do the screens show for `CC(=O)OCC(=O)[C@@]1(OC(C)=O)[C@@H](C)CC2C3C[C@H](F)C4=CC(=O)C=C[C@]4(C)[C@@]3(F)[C@@H](O)C[C@@]21C` (some centres undefined)?
Rev-erbA mod: -4
